Assay results taken from ChEMBL document CHEMBL1914380, “Polyalkoxybenzenes from plants. 5. Parsley seed extract in synthesis of azapodophyllotoxins featuring strong tubulin destabilizing activity in the sea urchin embryo and cell culture assays” (J Med Chem, 2011).
The source made the active and inactive calls. The rule behind the calls is not given here.

What follows are molecules tested on A549 (assay: Inhibition of microtubule polymerization in human A549 cells assessed as total disruption of interphase microtubule network at 0.5 uM after 8 hrs by immunofluorescence microscopy). Details: not given.
Format: cell-based
Procedure, shortened: (§1)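 A549 cells incubated 8 h with compound at 0.1, 0.5, 1 and 5 μM; DMSO vehicle as negative control. Microtubules labelled by indirect immunofluorescence and examined by fluorescence microscopy. Value is the concentration giving total interphase microtubule disassembly, from three independent experiments.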

SMILES | inhibition
COc1ccc2c(c1)C(c1cc(OC)c3c(c1)OCO3)C1=C(COC1=O)N2 (stereo not given) | Active

Each molecule was assayed on A549 (assay: Cytotoxicity against human A549 cells assessed as cell viability after 24 hrs by MTT assay). Details: A549, 24 h.
Format: functional, cell-based
Procedure, shortened: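 A549 human lung carcinoma cells; growth inhibition measured by MTT assay. IC50 derived from dose-response curves, mean ± SD of three independent experiments.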

SMILES | IC50
OC1=C2C(=Nc3cc4c(cc3C2c2ccccc2)OCO4)CO1 (stereo not given) | 63 nM
COc1ccc(C2C3=C(O)OCC3=Nc3cc4c(cc32)OCO4)cc1 (stereo not given) | > 3200 nM
COc1cc(C2C3=C(COC3=O)Nc3cc4c(c(OC)c32)OCO4)cc2c1OCO2 (stereo not given) | 298 nM
COc1cc(C2C3=C(COC3=O)Nc3c2ccc2c3CCCC2)cc2c1OCO2 (stereo not given) | 159 nM
COc1cc(C2C3=C(COC3=O)Nc3ccccc32)cc2c1OCO2 (stereo not given) | 534 nM
COc1ccc2c(c1)C(c1cc(OC)c3c(c1)OCO3)C1=C(COC1=O)N2 (stereo not given) | 282 nM

What follows are molecules tested on A549 (assay: Inhibition of microtubule polymerization in human A549 cells assessed as total disruption of interphase microtubule network at 1 uM after 8 hrs by immunofluorescence microscopy). Details: not given.
Format: cell-based
Procedure, shortened: as §1

SMILES | inhibition
COc1ccc2c(c1)C(c1cc(OC)c3c(c1)OCO3)C1=C(COC1=O)N2 (stereo not given) | Active

What follows are molecules tested on A549 (assay: Inhibition of microtubule polymerization in human A549 cells assessed as total disruption of interphase microtubule network at 5 uM after 8 hrs by immunofluorescence microscopy). Details: not given.
Format: cell-based
Procedure, shortened: as §1

SMILES | inhibition
COc1ccc2c(c1)C(c1cc(OC)c3c(c1)OCO3)C1=C(COC1=O)N2 (stereo not given) | Active

The molecules below were run on Paracentrotus lividus (assay: Antimitotic activity against Paracentrotus lividus embryo assessed as cleavage arrest treated 10 to 25 mins post fertilization followed by 45 to 60 mins before the first mitotic cycle completion by sea urchin embryo assay). Details: not given.
Format: functional

SMILES | EC
COc1ccc(C2C3=C(COC3=O)Nc3cc4c(c(OC)c32)OCO4)cc1 (stereo not given) | >2000 nM
COc1c(C2C3=C(COC3=O)Nc3cc4c(cc32)OCO4)cc2c(c1OC)OCO2 (stereo not given) | 500 nM
COc1cc(OC)cc(C2C3=C(COC3=O)Nc3cc(OC)ccc32)c1 (stereo not given) | 10 nM
OC1=C2C(=Nc3cc4c(cc3C2c2ccccc2)OCO4)CO1 (stereo not given) | 20 nM
COc1ccc(C2C3=C(O)OCC3=Nc3cc4c(cc32)OCO4)cc1 (stereo not given) | 200 nM
COc1cc([C@@H]2C3=C(COC3=O)Nc3cc4c(cc32)OCO4)cc2c1OCO2 | 200 nM
COc1cc(-c2c3c(nc4cc5c(cc24)CCC5)COC3=O)cc2c1OCO2 | 1000 nM
COc1cc(-c2c3c(nc4c5c(ccc24)CCC5)COC3=O)cc2c1OCO2 | >4000 nM
COc1cc(C2C3=C(COC3=O)Nc3cc4c(c(OC)c32)OCO4)cc2c1OCO2 (stereo not given) | 500 nM
COc1cccc(C2C3=C(O)OCC3=Nc3cc4c(cc32)OCO4)c1 (stereo not given) | 20 nM
COc1cc([C@H]2C3=C(COC3=O)Nc3cc4c(cc32)OCO4)cc2c1OCO2 | 50 nM
O=C1OCC2=C1C(c1ccc3c(c1)OCO3)c1c(ccc3ccccc13)N2 (stereo not given) | >4000 nM
COc1cc(-c2c3c(nc4c5c(ccc24)CCCC5)COC3=O)cc2c1OCO2 | 2000 nM
COc1cc(C2C3=C(COC3=O)Nc3c2ccc2c3CCCC2)cc2c1OCO2 (stereo not given) | 50 nM
COc1cc(C2C3=C(COC3=O)Nc3ccccc32)cc2c1OCO2 (stereo not given) | 200 nM
OC1=C2C(=Nc3cc4c(cc3C2c2ccc3c(c2)OCO3)OCO4)CO1 (stereo not given) | 50 nM
COc1ccc2c(c1)C(c1cc(OC)c3c(c1)OCO3)C1=C(COC1=O)N2 (stereo not given) | 50 nM
COc1cc(C2C3=C(COC3=O)Nc3cc4c(cc32)OCO4)c(OC)c2c1OCO2 (stereo not given) | 2000 nM

The molecules below were run on A549 (assay: Inhibition of microtubule polymerization in human A549 cells assessed as total disruption of interphase microtubule network at > 5 uM after 8 hrs by immunofluorescence microscopy). Details: not given.
Format: cell-based

SMILES | inhibition
COc1cc(C2C3=C(COC3=O)Nc3cc4c(c(OC)c32)OCO4)cc2c1OCO2 (stereo not given) | Active
COc1cc(C2C3=C(COC3=O)Nc3ccccc32)cc2c1OCO2 (stereo not given) | Active

The molecules below were run on Paracentrotus lividus (assay: Antimitotic activity against Paracentrotus lividus embryo assessed as embryo spinning treated 10 to 25 mins post fertilization followed by 45 to 60 mins before the first mitotic cycle completion by sea urchin embryo assay). Details: not given.
Format: functional

SMILES | EC
COc1ccc(C2C3=C(COC3=O)Nc3cc4c(c(OC)c32)OCO4)cc1 (stereo not given) | >2000 nM
COc1c(C2C3=C(COC3=O)Nc3cc4c(cc32)OCO4)cc2c(c1OC)OCO2 (stereo not given) | 4000 nM
COc1cc(OC)cc(C2C3=C(COC3=O)Nc3cc(OC)ccc32)c1 (stereo not given) | 200 nM
OC1=C2C(=Nc3cc4c(cc3C2c2ccccc2)OCO4)CO1 (stereo not given) | 100 nM
COc1ccc(C2C3=C(O)OCC3=Nc3cc4c(cc32)OCO4)cc1 (stereo not given) | 2000 nM
COc1cc([C@@H]2C3=C(COC3=O)Nc3cc4c(cc32)OCO4)cc2c1OCO2 | 50 nM
COc1cc(-c2c3c(nc4cc5c(cc24)CCC5)COC3=O)cc2c1OCO2 | >5000 nM
COc1cc(-c2c3c(nc4c5c(ccc24)CCC5)COC3=O)cc2c1OCO2 | >5000 nM
COc1cc(C2C3=C(COC3=O)Nc3cc4c(c(OC)c32)OCO4)cc2c1OCO2 (stereo not given) | 2000 nM
COc1cccc(C2C3=C(O)OCC3=Nc3cc4c(cc32)OCO4)c1 (stereo not given) | 100 nM
O=C1OCC2=C1C(c1ccc3c(c1)OCO3)c1c(ccc3ccccc13)N2 (stereo not given) | >4000 nM
COc1cc(-c2c3c(nc4c5c(ccc24)CCCC5)COC3=O)cc2c1OCO2 | 5000 nM
COc1cc(C2C3=C(COC3=O)Nc3c2ccc2c3CCCC2)cc2c1OCO2 (stereo not given) | 100 nM
COc1cc(C2C3=C(COC3=O)Nc3ccccc32)cc2c1OCO2 (stereo not given) | 2000 nM
OC1=C2C(=Nc3cc4c(cc3C2c2ccc3c(c2)OCO3)OCO4)CO1 (stereo not given) | 200 nM
COc1ccc2c(c1)C(c1cc(OC)c3c(c1)OCO3)C1=C(COC1=O)N2 (stereo not given) | 500 nM
COc1cc(C2C3=C(COC3=O)Nc3cc4c(cc32)OCO4)c(OC)c2c1OCO2 (stereo not given) | >5000 nM

Each molecule was assayed on A549 (assay: Inhibition of microtubule polymerization in human A549 cells assessed as total disruption of interphase microtubule network at 0.1 uM after 8 hrs by immunofluorescence microscopy). Details: not given.
Format: cell-based
Procedure, shortened: as §1

SMILES | inhibition
COc1ccc2c(c1)C(c1cc(OC)c3c(c1)OCO3)C1=C(COC1=O)N2 (stereo not given) | Active

What follows are molecules tested on Paracentrotus lividus (assay: Antimitotic activity against Paracentrotus lividus embryo assessed as cleavage alteration treated 10 to 25 mins post fertilization followed by 45 to 60 mins before the first mitotic cycle completion by sea urchin embryo assay). Details: not given.
Format: functional

SMILES | EC
COc1ccc(C2C3=C(COC3=O)Nc3cc4c(c(OC)c32)OCO4)cc1 (stereo not given) | 2000 nM
COc1c(C2C3=C(COC3=O)Nc3cc4c(cc32)OCO4)cc2c(c1OC)OCO2 (stereo not given) | 100 nM
COc1cc(OC)cc(C2C3=C(COC3=O)Nc3cc(OC)ccc32)c1 (stereo not given) | 2 nM
OC1=C2C(=Nc3cc4c(cc3C2c2ccccc2)OCO4)CO1 (stereo not given) | 5 nM
COc1ccc(C2C3=C(O)OCC3=Nc3cc4c(cc32)OCO4)cc1 (stereo not given) | 50 nM
COc1cc([C@@H]2C3=C(COC3=O)Nc3cc4c(cc32)OCO4)cc2c1OCO2 | 50 nM
COc1cc(-c2c3c(nc4cc5c(cc24)CCC5)COC3=O)cc2c1OCO2 | 100 nM
COc1cc(-c2c3c(nc4c5c(ccc24)CCC5)COC3=O)cc2c1OCO2 | 100 nM
COc1cc(C2C3=C(COC3=O)Nc3cc4c(c(OC)c32)OCO4)cc2c1OCO2 (stereo not given) | 50 nM
COc1cccc(C2C3=C(O)OCC3=Nc3cc4c(cc32)OCO4)c1 (stereo not given) | 5 nM
COc1cc([C@H]2C3=C(COC3=O)Nc3cc4c(cc32)OCO4)cc2c1OCO2 | 5 nM
O=C1OCC2=C1C(c1ccc3c(c1)OCO3)c1c(ccc3ccccc13)N2 (stereo not given) | >4000 nM
COc1cc(-c2c3c(nc4c5c(ccc24)CCCC5)COC3=O)cc2c1OCO2 | 200 nM
COc1cc(C2C3=C(COC3=O)Nc3c2ccc2c3CCCC2)cc2c1OCO2 (stereo not given) | 5 nM
COc1cc(C2C3=C(COC3=O)Nc3ccccc32)cc2c1OCO2 (stereo not given) | 20 nM
OC1=C2C(=Nc3cc4c(cc3C2c2ccc3c(c2)OCO3)OCO4)CO1 (stereo not given) | 10 nM
COc1ccc2c(c1)C(c1cc(OC)c3c(c1)OCO3)C1=C(COC1=O)N2 (stereo not given) | 10 nM
COc1cc(C2C3=C(COC3=O)Nc3cc4c(cc32)OCO4)c(OC)c2c1OCO2 (stereo not given) | 1000 nM
